Source: PubChem
CHRM4 agonist: human M4 muscarinic receptor agonists, primary screen, CHO-K1 cells, Fluo-8 calcium fluorescence; CHO-K1 hM4/Gqi5; vehicle 0%, full acetylcholine response 100%; activation, % at 3 µM; actives 0.14% (n = 360,000);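 active = activation above the run mean over all test wells plus 3 SD, cut at about 32% in these data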;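 also: peak over basal fluorescence ratio per well then scaled between controls; 0% = DMSO wells and 100% = acetylcholine at EC100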
Target sequence (P08173 whole entry, looked up): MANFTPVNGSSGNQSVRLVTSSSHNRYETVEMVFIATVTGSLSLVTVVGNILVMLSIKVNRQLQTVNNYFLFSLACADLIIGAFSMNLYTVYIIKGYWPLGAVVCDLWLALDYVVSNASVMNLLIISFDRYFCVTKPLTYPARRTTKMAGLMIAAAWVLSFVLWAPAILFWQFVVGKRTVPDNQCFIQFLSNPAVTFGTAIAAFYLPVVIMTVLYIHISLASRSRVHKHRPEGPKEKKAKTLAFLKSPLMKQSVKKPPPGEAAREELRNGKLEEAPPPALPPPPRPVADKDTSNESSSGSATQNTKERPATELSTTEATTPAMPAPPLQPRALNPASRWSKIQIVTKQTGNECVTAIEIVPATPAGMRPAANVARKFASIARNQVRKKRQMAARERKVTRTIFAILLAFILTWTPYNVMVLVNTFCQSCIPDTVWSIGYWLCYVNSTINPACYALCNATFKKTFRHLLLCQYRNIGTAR
CHRM4 antagonist: human M4 muscarinic receptor antagonists, primary screen, CHO cells, Fluo-8 calcium fluorescence; inhibition, % at 3 µM; CHO-hM4 cells, ACh EC80; Muscarinic acetylcholine receptor M4 (Homo sapiens), P08173; actives 0.73% (n = 360,000); AID 624125, 2012;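 active = inhibition above its plate's cutoff, the mean inhibition of sample wells plus 3 SD, cut at about 27% in these data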;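 also: 0% = acetylcholine EC80 with DMSO and 100% = DMSO without agonist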
OXTR agonist: human OXTR agonists, primary screen, fluorescence, CHO-OTR cells, Fluo-8 calcium; Oxytocin receptor (Homo sapiens), P30559; actives 0.32% (n = 320,000); AID 2435, 2010; activation, % at 3 µM; Fluo-8 calcium fluorescence; normalized: DMSO 0%, oxytocin 100%;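 active = activation above the mean of all tested compounds plus 3 SD, cutoff set per screening run, cut at about 20% in these data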;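 also: peak over basal fluorescence ratio from a 100 s FLIPR kinetic read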
OXTR potentiate: human OXTR potentiators, primary screen, fluorescence, CHO-OTR cells, Fluo-8 calcium | Oxytocin receptor (Homo sapiens), P30559 | Fluo-8 calcium fluorescence, potentiator mode; 0% = oxytocin EC15, 100% = EC100 | activation, % at 3 µM | actives 0.061% (n = 320,000) | AID 2445, 2010;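 active = activation above that plate's cutoff, the mean activation of tested compounds plus 3 SD, cut at about 6.6% in these data, passing the limit was not always enough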;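 also: 100% uses oxytocin at 75 nM as the full agonist control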
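Dosing: Single dose, 3.0 µM nominal final compound concentration | Material: Human OTR in CHO cells | Technique: Kinetic Fluo-8 calcium fluorescence | Benchmarks: EC15 oxytocin alone as 0%, 75 nM oxytocin as 100% | Probe or stimulus: Oxytocin at about EC15, sub-maximal agonist stimulus | Incubation: Compound 6 min at room temperature before oxytocin, 100 s read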
M4 PAM: human M4 muscarinic receptor positive allosteric modulators, primary screen, CHO-K1 cells, Fluo-8 calcium fluorescence. Muscarinic acetylcholine receptor M4 (Homo sapiens), P08173. CHO-K1 hM4/Gqi5, ACh EC20; 0% = ACh EC20, 100% = maximal ACh. activation, % at 3 µM. actives 0.4% (n = 360,000). AID 624126, 2012;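 active = activation above its plate's cutoff, the mean activation of sample wells plus 3 SD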
V1R ag counter: agonists of human V1a receptor, primary screen, counter-screen for OXTR agonist project, fluorescence, CHO-V1R cells; Fluo-8 calcium fluorescence, agonist mode; 0% DMSO, 100% 3 nM vasopressin; Vasopressin V1a receptor (Homo sapiens), P37288; AID 2797, 2010; activation, % at 3 µM; actives 0.25% (n = 320,000);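 active = activation above the mean activation of all tested compounds plus 3 SD, per screening run, cut at about 20% in these data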;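 also: signal is peak over basal fluorescence ratio across a 100 second FLIPR read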
* marks the source's active call; other numbers are inactive results; . = not tested or not shown. An excerpt weighted towards active compounds, which were near 1.5% of everything screened.

SMILES | CHRM4 agonist | CHRM4 antagonist | OXTR agonist | OXTR potentiate | M4 PAM | V1R ag counter
COc1ccc2c(c1)OC[C@H]1[C@H]2N2C(=O)c3cc(OC)ccc3NC(=O)[C@@]2(C)[C@H]1c1ccccc1 | -0.2 | 26.5* | 0.1 | -4.2 | -6.0 | -0.1
CC(/C=N/NC(=O)Cn1nccc1C)=C\c1ccc(C(C)C)cc1 | -0.8 | 29.7* | -1.7 | -3.7 | -6.3 | 1.2
C=CCNC(=O)CN1C2CCCC1CC(NC(=O)c1ccccc1C)C2 (stereo unspecified) | 1.0 | 3.5 | 0.3 | -3.2 | 9.6 | -0.2
CCOC(=O)/C(C#N)=C/c1c(N2CCN(Cc3ccc4c(c3)OCO4)CC2)nc2c(C)cccn2c1=O | 0.8 | -6.8 | -0.5 | -1.8 | -2.4 | 1.8
NC(=O)c1ccc(NC(=O)C2CC2)cc1 | 2.8 | -6.7 | 0.4 | -2.5 | 22.5* | 0.2
CCOC(=O)c1c(-c2ccc(C)o2)csc1NC(=O)CN(C)CC(=O)Nc1ccc(C)cc1 | 6.0 | 31.3* | 0.0 | -0.2 | -20.8 | -0.7
Nc1ccc2nc3c(=O)n(C4CCCCC4)c(=O)[nH]c3nc2c1 | 70.4* | 20.9 | 91.3* | -8.3 | -42.4 | 159.2*
CCOC(=O)C1=C(C)NC(C)=C(C(=O)OCCNC(=O)c2cccnc2)C1c1cccc([N+](=O)[O-])c1 (stereo unspecified) | 6.3 | -12.1 | -0.5 | 1.8 | -3.2 | -0.1
C[C@@H]1CCCCCCCCCCC1=O | 0.3 | -10.3 | 0.3 | -13.5 | 4.0 | 1.4
Cc1cn([C@@H](CCCCNC(=O)OC(C)(C)C)C(=O)NCCCCCCCCCCC(=O)N2CCN(C(=O)OC(C)(C)C)CC2)nn1 | 28.2 | 40.1* | 1.8 | -20.7 | -16.5 | 6.9
O=S(=O)(c1ccc(OCC2CO2)cc1)c1ccc(OCC2CO2)cc1 (stereo unspecified) | 1.6 | -2.8 | 1.6 | -5.7 | 0.1 | 2.3
CCN(CC)c1ccc(/C=C2/SC(=O)N(C(C)C)C2=O)o1 | 3.3 | 41.0* | . | . | -4.2 | .
COc1ccc(Cl)cc1NS(=O)(=O)c1cccc(C(=O)NC2CCN(Cc3ccccc3)CC2)c1 | 8.2 | 31.9* | . | . | -13.7 | .
CN1C(=O)CSC1=Nc1ccc(F)cc1 | 0.6 | -20.1 | . | . | 14.3* | .
O=C(CCNC(=O)c1ccco1)NNC(=O)c1ccc(Br)cc1 | 0.7 | -7.1 | . | . | 23.1* | .
COC(=O)CSc1nc(C)cc(C)c1C#N | 1.5 | -13.4 | 0.1 | -4.5 | 7.9 | 0.5
O=C(Nc1ccon1)c1ccc(OC2CCCC2)cc1 | 1.2 | 38.2* | -0.6 | -4.0 | -10.7 | 3.3
CC(C)COc1cccc(-c2cc(C(=O)N/N=C/c3ccncc3)c3ccccc3n2)c1 | 5.0 | -20.8 | . | . | 8.7 | .
CC(C)C/C=C1\CCc2c([nH]c3ccccc23)C1=O | 1.5 | -12.9 | -0.3 | -3.3 | 20.5* | 1.5
Cc1ccc([N+](=O)[O-])cc1N/C=C1\CCc2ccccc2C1=O | 0.4 | 3.4 | -0.8 | -10.8 | 0.2 | 0.3
Cc1c([N+](=O)[O-])c(C(=O)NC2CCCCC2)nn1C | 2.1 | 2.2 | 0.7 | -5.9 | 2.4 | -0.4
O=C1[C@@H]2[C@H](Cc3ccc(O)cc3)N[C@]3(C(=O)Nc4ccccc43)[C@@H]2C(=O)N1c1ccc(F)cc1 | 2.2 | 1.7 | 1.5 | -3.6 | -0.5 | 0.6
Cc1c(C=O)c2ccccn2c1C(=O)c1cccs1 | 3.6 | -9.0 | -0.1 | -19.9 | 4.8 | 0.1
Cc1cccc(C(=O)NNS(=O)(=O)c2ccccc2[N+](=O)[O-])c1 | 1.0 | -1.9 | -0.2 | -1.9 | 27.6* | -0.1
Cc1ccc(CNC(=O)C2CCC(=O)N(CCc3cccc(F)c3)C2)cc1 (stereo unspecified) | 1.0 | 1.2 | 0.2 | -3.2 | 0.1 | 2.2
SMILES | CHRM4 agonist | CHRM4 antagonist | OXTR agonist | OXTR potentiate | M4 PAM | V1R ag counter
O=c1ccoc2ccccc12 | 1.4 | -14.3 | . | . | 7.2 | .
COc1ccc(-c2cc(C(=O)Nc3cc(C)nn3-c3ccccc3)no2)cc1 | -0.3 | -1.8 | -1.1 | -12.9 | 17.9* | -1.5
Cc1c(C)c2ccc(OCC(=O)NCCc3c[nH]c4ccccc34)cc2oc1=O | 0.1 | -8.5 | . | . | 1.9 | .
COc1ccc(NS(=O)(=O)c2ccc(NC(=S)NC(=O)C(C)C)cc2)cc1 | 18.8 | -4.3 | 20.2* | -22.4 | 3.6 | 23.8*
O=C(Cc1c(F)cccc1Cl)Nc1ccc(S(=O)(=O)Nc2nccs2)cc1 | 2.1 | -14.2 | -0.7 | -4.2 | 1.8 | 0.6
COCCOC(=O)C1=C(C)NC2=C(C(=O)CC(C)(C)C2)C1c1cc2c(cc1Br)OCO2 (stereo unspecified) | 0.3 | 0.6 | 0.0 | -4.0 | 1.4 | -0.5
Cc1ccccc1N1CCN(CCCN2C(=O)CC(=C(c3ccccc3)c3ccccc3)C2=O)CC1 | -3.0 | 38.3* | -2.3 | -8.2 | -17.1 | -1.2
CCOc1ccc(C2NCCc3cc(OC)c(OC)cc32)cc1OC (stereo unspecified) | 1.3 | -10.8 | 0.5 | -1.7 | 13.6* | -0.2
Cc1cc(C(C)(C)CC(C)(C)C)ccc1OCCOCC[N+](C)(C)Cc1ccccc1 | 0.2 | 27.2* | 36.7* | -10.2 | -14.4 | 21.3*
COc1ccc(CC(C)NCC(O)c2ccc(O)c(NC=O)c2)cc1 (stereo unspecified) | 0.4 | -5.2 | . | . | 9.1 | .
CN(C1CCCCC1)S(=O)(=O)c1ccc2c(c1)c(=O)c(C(=O)NCCN1CCCC1)cn2C | 1.2 | 1.6 | 0.2 | -5.0 | -12.1 | -0.1
CCOc1cc(/C=C2/SC(=S)N(Cc3ccccc3)C2=O)ccc1O | 26.4 | 26.1 | 25.7* | -16.5 | -5.8 | 36.6*
Cc1ccc(-n2c(N)c(C#N)c(-c3ccc(Cl)cc3)c(C#N)c2=O)cc1 | 3.0 | -0.7 | 29.2* | -25.0 | 2.8 | 23.8*
CCN(C(=O)c1ccccc1F)c1nc(-c2ccc(OC)cc2)cs1 | 0.3 | -4.5 | 1.2 | -13.8 | -1.6 | 0.7
CCCCNc1c2c3c(cccc3n(C)c1=O)C(=O)c1ccccc1-2 | 175.9* | 76.6* | 134.0* | -8.2 | -39.4 | 134.3*
O=C1c2ccccc2C(Nc2cccnc2)N1Cc1ccccc1 (stereo unspecified) | 14.4 | 29.0* | -0.6 | -3.7 | -14.8 | 1.0
O=C(NCC1CCCO1)c1cccc2c1C(=O)c1ccc(N3CCC(Cc4ccccc4)CC3)cc1S2(=O)=O (stereo unspecified) | 73.0* | 34.5* | 11.9 | -8.1 | -21.2 | 13.8
